Source: PubChem BioAssay
MrgX1 agonist = agonists of human MrgX1 receptor; Q96LB2; MrgX1-HEK293 cells, Fluo-4 calcium fluorescence, agonist mode; hits give high values; B-score at 10 µM; 310,000 compounds, 0.44% hits; AID 588627;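 active = calcium response B-score plate-corrected fluorescence ratio at least 3 library SD, with starting fluorescence B-score inside 5 SD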
Target sequence (Q96LB2 whole entry, looked up): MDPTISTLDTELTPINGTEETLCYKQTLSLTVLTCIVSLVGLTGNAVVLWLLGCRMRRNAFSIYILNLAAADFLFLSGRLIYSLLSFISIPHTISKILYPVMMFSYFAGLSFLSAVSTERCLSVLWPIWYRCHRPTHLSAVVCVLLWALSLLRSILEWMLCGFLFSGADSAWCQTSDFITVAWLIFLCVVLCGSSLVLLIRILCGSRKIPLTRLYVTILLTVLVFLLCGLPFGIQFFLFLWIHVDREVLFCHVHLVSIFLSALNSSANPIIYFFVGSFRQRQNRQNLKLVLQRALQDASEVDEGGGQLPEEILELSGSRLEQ
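System – MrgX1-expressing HEK293 cells · Incubation – cells plated overnight, dye loaded 0.5 h 37 °C, 0.5 h room temperature · Technique – kinetic Fluo-4 NW fluorescence of intracellular calcium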
RGS4 block = inhibitors of human RGS4; P49798; HEK293 M3R/RGS4 inducible, Fluo-4 calcium flux; hits give high values; triggered by carbachol at its EC20; B-score at 10 µM; 310,000 compounds, 0.45% hits; AID 463165;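 active = B-score, a plate-corrected calcium signal, over three deviations above library mean, with baseline fluorescence within five deviations of library mean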;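 note: RGS4 expression induced by doxycycline in cells with stable M3 receptor; B-score is computed from the integrated fluorescence ratio over baseline after carbachol; higher B-score means a larger calcium signal and so more RGS4 inhibition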
Target sequence (P49798 whole entry, looked up): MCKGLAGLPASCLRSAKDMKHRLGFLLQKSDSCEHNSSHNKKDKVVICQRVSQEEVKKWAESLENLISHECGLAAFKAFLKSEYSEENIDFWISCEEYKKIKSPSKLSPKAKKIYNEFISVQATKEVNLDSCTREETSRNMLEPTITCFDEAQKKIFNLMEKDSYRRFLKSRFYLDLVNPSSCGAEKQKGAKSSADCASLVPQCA
RGS4 pot = potentiators or activators of RGS4 | HEK293 M3R/inducible RGS4, carbachol calcium flux Fluo4; hits give low values | B-score at 10 µM | 310,000 compounds, 0.92% hits | AID 463111;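 active = B-score of the integrated calcium signal more than 4 SD below the library mean, with starting fluorescence not abnormally high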;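 note: negative B-score means reduced calcium response which marks RGS4 activation or potentiation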
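System – HEK293 FlpIn-TREx cells, stable M3R, doxycycline-inducible RGS4 · Reagent – ECmax carbachol challenge · Times – compound preincubation 20 min at room temperature before agonist · Technique – Fluo4 fluorescence kinetic imaging of calcium · Measure – B score of integrated Fluo4 ratio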
MrgX1 antag = blocks BAM8-22 activation of human MrgX1 receptor. Q96LB2. MRGX1-HEK293 calcium flux, Fluo-4, BAM8-22 antagonism; hits give low values. B-score at 10 µM. 310,000 compounds, 1.3% hits;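 active = calcium-response B-score plate-corrected more than 3 library SD below zero, starting fluorescence within 5 deviations, no agonist response on first addition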;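 note: peak minus trough fluorescence over baseline after final BAM8-22 challenge near maximal dose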
MrgX1 PAM = allosterically activates human MrgX1 receptor signaling; B-score at 10 µM; Q96LB2; 310,000 compounds, 0.63% hits; AID 588675; MrgX1-HEK293, Fluo-4 calcium flux, FDSS; hits give high values;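 active = plate-corrected calcium response at least 3 library SD above typical, normal starting fluorescence, not activating the receptor alone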;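 note: compound read alongside a low EC10 to EC30 dose of BAM8-22 agonist; peak minus trough fluorescence over baseline measured at the second addition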
RGS4 block valid = RGS4 inhibitor validation; AID 492999; calcium response, % at 10 µM; shares compounds with RGS4 block; 1,700 compounds, 65% hits; HEK293 M3R/RGS4, carbachol calcium Fluo-4 fluorescence; carbachol added at its EC20; 0 = buffer wells, 100 = carbachol control;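 active = duplicate-averaged calcium response above the buffer-only control mean plus 5 SD of those controls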;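 note: integrated fluorescence ratio F max minus min over baseline F0; higher response in RGS4-induced cells means RGS4 inhibition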
M3R Ca ctr = checks RGS4 inhibitor effects in non-induced HEK293 M3R cells; 1,900 compounds, 20% hits; shares compounds with RGS4 block; carbachol calcium Fluo-4; submaximal (EC20) carbachol stimulus; buffer wells 0%, carbachol control wells 100%; activity (percent), % at 10 µM; call rule not given here;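 note: RGS4 induction absent so cells express M3R without RGS4; higher means more calcium signal and flags a non-specific hit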
M3R basal Ca ctr = second counter-screen for RGS4 inhibitors: non-induced cells without carbachol; shares compounds with RGS4 block; HEK293 M3R/RGS4 non-induced, Fluo-4 calcium, no carbachol; normalised: buffer wells 0%, carbachol wells 100%; calcium response (agonist-mode artifact), % at 10 µM; 1,900 compounds, 22% hits;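 active = duplicate-averaged calcium rise in uninduced cells above buffer wells' mean plus 5 SD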
Starred values were filed as active, the others as inactive; i = inactive; . = no result shown. A selection: hits, their analogues and other compounds. The true share with any hit is near 3.5%.

SMILES	MrgX1 agonist	RGS4 block	RGS4 pot	MrgX1 antag	MrgX1 PAM	RGS4 block valid	M3R Ca ctr	M3R basal Ca ctr
CCOc1ccc(NCc2cccn2-c2nnc(N3CCC(C(=O)NCCCN4CCCCC4C)CC3)s2)cc1 (stereo not given)	i	i	i	i	i	.	.	.
O=C(O)c1ccc(/C=C/C(=O)c2ccc3c(c2)OCCCO3)cc1	i	14*	i	i	i	47%*	i	i
Cc1cccc(NC(=O)CC2C(=O)NCCN2C(=O)Nc2ccc(Cl)cc2)c1 (stereo not given)	i	9.1*	i	i	i	26%*	46%*	i
CN(C)CC/C=C1/c2ccccc2CS(=O)(=O)c2ccccc21	i	i	i	i	i	.	.	.
Nc1nc(Nc2ccccc2)nc2c1ncn2[C@@H]1O[C@H](CO)[C@@H](O)[C@H]1O	i	6.2*	i	i	6.5*	24%*	i	357%*
Cc1ccsc1/C=N/NC(=S)NCCc1ccccc1	i	8.6*	i	i	i	18%*	i	i
C=CCC1NS(=O)(=O)O[C@H](CCCC)[C@@H]1O (stereo not given in full)	i	i	i	i	i	.	.	.
COc1ccc(OC)c(C(C[N+](=O)[O-])c2c(C)cc3ccccn23)c1 (stereo not given)	i	i	i	i	i	i	i	i
O=c1c2ccccc2nc2c3ccccc3c(NCc3ccco3)nn12	i	4.9*	i	i	i	i	i	i
COc1cccc(N2C(=O)C(Cc3c[nH]c4ccccc34)NC2=S)c1 (stereo not given)	i	i	i	i	i	.	.	.
COc1cc(C=O)ccc1Oc1nnnn1-c1ccc(C(N)=O)cc1	i	i	i	i	i	.	.	.
OC(c1cc(C(F)(F)F)nc2c(Cl)cc(Cl)cc12)C1CCCCN1 (stereo not given)	i	13*	i	i	i	24%*	i	14%*
COc1ccc(-n2c(CNc3ccc(C)cc3)nnc2SCc2ccccc2)cc1	i	i	i	i	i	.	i	i
COc1ccc(OC)c(C2C=C(C34CC5CC(CC(C5)C3)C4)NC(=S)N2)c1 (stereo not given)	i	8.8*	i	i	i	14%*	i	i
COc1ccccc1CNC(=O)[C@@H](NC(=O)C1CCN(C(=O)[C@@H]2CCCN2C(=O)OC(C)(C)C)CC1)C(C)C	i	i	i	i	i	.	.	.
COc1ccc(N(C(=O)c2ccccc2)S(=O)(=O)c2cccs2)cc1	i	i	i	i	i	.	.	.
CCN(c1ccccc1)S(=O)(=O)c1cc2c(cc1C)NC(=O)CO2	i	i	i	i	i	.	.	.
COc1ccccc1-c1nnc2n1N=C(c1ccc(O)c(O)c1)CS2	i	i	i	i	i	.	i	i
Cc1cccc(N(Cc2cc3ccc(C)cc3[nH]c2=O)C(=O)c2ccco2)c1	i	i	i	i	i	.	i	i
CCN(Cc1ccccc1)C(=O)Cn1c(=O)n(CC(=O)N2CCCCC2)c(=O)c2sccc21	i	i	i	i	i	.	44%*	i
CCOC(=O)C1=C(c2ccccc2)NC(N)=NC1c1ccc(OCc2ccc(Cl)cc2)c(OC)c1 (stereo not given)	i	8.9*	i	i	i	32%*	i	34%*
CC(C)OCCCN(C)C1CCN(S(=O)(=O)c2csc(C(N)=O)c2)CC1	i	i	i	i	i	.	.	.
C/C(=N\N=C1\NC(=O)C(CC(=O)Nc2ccc(C)c(Cl)c2)S1)C(C)(C)C (stereo not given)	i	7.5*	i	i	i	70%*	i	i
Cc1ccccc1N(CC(=O)NCc1ccco1)C(=O)CNS(=O)(=O)c1ccc(F)cc1	i	i	i	i	i	i	i	i
COc1ccc(C(C(=O)NC2CCCCC2)N(C(=O)Cc2c[nH]c3ccccc23)c2ccccc2C)cc1OC (stereo not given)	i	i	i	i	i	i	i	i
SMILES	MrgX1 agonist	RGS4 block	RGS4 pot	MrgX1 antag	MrgX1 PAM	RGS4 block valid	M3R Ca ctr	M3R basal Ca ctr
C[C@]12C(=O)N(c3ccc(Cl)cc3)C(=O)N1[C@@H]1c3ccccc3OC[C@@H]1[C@H]2c1ccccc1	i	i	i	i	i	i	i	i
CCOC(=O)[C@@H]1[C@H]2COc3cc(OC)ccc3[C@H]2N2C(=O)N(c3cccc(Cl)c3)C(=O)[C@@]12C	i	i	i	i	i	i	i	i
CS(=O)Cc1cc(Sc2ccccc2)nc(-c2ccncc2)n1 (stereo not given)	i	i	i	i	i	.	.	.
CC(C)OP(=O)(OC(C)C)/C(C=O)=N\Nc1ccc([N+](=O)[O-])cc1	i	6.6*	i	i	i	13%*	i	i
Nc1ccc(-c2cc(-c3cccc(N)c3)nc(-c3ccccc3)n2)cc1	i	i	i	i	i	i	i	i
CCCC(NC(=O)COc1cc2c(c3oc(=O)cc(C)c13)CCC(C)(C)O2)C(=O)O (stereo not given)	i	i	i	i	i	i	i	i
CC(=O)OCCSc1c(-c2ccccc2)c2cc(Cl)ccc2[nH]c1=O	i	4.8*	i	i	i	14%*	i	i
NS(=O)(=O)c1cccc(NS(=O)(=O)c2ccc(/C=C/C(=O)OCC(=O)c3ccccc3)cc2)c1	i	i	i	i	i	.	.	.
Cn1nc(C(F)(F)F)c(-c2ccc(Br)cc2)c1NC(=O)c1cccnc1	i	i	i	i	i	.	.	.
CCN(c1ccccc1)S(=O)(=O)c1ccc2c(c1)C(C)(C)C(=O)N2C	i	i	i	i	i	.	.	.
Cc1ccc(C(=O)N/C(=C\c2ccccc2)C(=O)NCc2cccnc2)cc1	i	i	i	i	i	i	i	i
C=CCSc1n[nH]c2nc3c(c(=O)n12)C1(CCCC1)Cc1ccccc1-3	i	.	.	i	i	.	.	.
O=C(COC(=O)c1ccc(S(=O)(=O)NCc2ccco2)cc1)Nc1ncc(Cl)cc1Cl	i	i	i	i	i	.	.	.
